Test results: ChEMBL document CHEMBL4680159, “Novel modified leucine and phenylalanine dipeptides modulate viability and attachment of cancer cells” (2020)
Activity calls are given as the source filed them. No cut-off for these calls is given here.

Experiments:
K562 = experiment: Antiproliferative activity against human K562 cells assessed as growth inhibition measured after 72 hrs by calcein AM dye-based fluorescence assay; assay type: functional
Procedure, shortened: (§1)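 Cells exposed to three-fold compound dilutions in triplicate for 72 h. Calcein AM then added and live-cell fluorescence read at 485/538 nm (ex/em). GI50 taken from dose-response curves. Values from at least triplicate measurements.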

CCRF-CEM = experiment: Antiproliferative activity against human CEM cells assessed as growth inhibition measured after 72 hrs by calcein AM dye-based fluorescence assay; assay type: functional; procedure, shortened: as §1
G-361 = experiment: Antiproliferative activity against human G361 cells assessed as growth inhibition measured after 72 hrs by calcein AM dye-based fluorescence assay; assay type: functional; procedure, shortened: as §1
HCT-116 [1] = experiment: Antiproliferative activity against human HCT116 cells assessed as growth inhibition measured after 72 hrs by calcein AM dye-based fluorescence assay; assay type: functional; procedure, shortened: as §1
MCF7 = experiment: Antiproliferative activity against human MCF7 cells assessed as growth inhibition measured after 72 hrs by calcein AM dye-based fluorescence assay; assay type: functional; procedure, shortened: as §1
HCT-116 [2] = experiment: Antiproliferative activity against human HCT-116 cells assessed as increase in cell death at 25 uM measured after 24 hrs by IncuCyte live-cell imaging analysis; assay type: functional, cell-based
Procedure, shortened: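 HCT-116 cells plated at 10 000 cells/well and exposed to compounds at 25 µM for 24 h. Cell membrane integrity/death followed in real time by live-cell imaging with a Cytotox Red reagent.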

Compound | GI50 (K562) | GI50 (CCRF-CEM) | GI50 (HCT-116 [1]) | GI50 (MCF7) | GI50 (G-361) | Activity (HCT-116 [2])
O=C(N[C@@H](Cc1ccccc1)C(=O)N[C@@H](Cc1ccccc1)C(=O)Nc1ccc(C(F)(F)F)cc1)c1cc(Cl)ccc1OCc1ccccc1 | 12.7 µM | 11.3 µM |  |  |  | 
CC(C)C[C@H](NC(=O)c1cc(Cl)ccc1OCc1ccccc1)C(=O)N[C@@H](CC(C)C)C(=O)Nc1ccccc1 | 71.2 µM | 48.9 µM |  |  |  | 
O=C(N[C@@H](Cc1ccccc1)C(=O)N[C@@H](Cc1ccccc1)C(=O)Nc1ccc(C(F)(F)F)cc1)c1cc(Cl)ccc1O | 5.1 µM | 4.7 µM | 4.5 µM | 5.6 µM | 5.1 µM | 
CC(C)C[C@H](NC(=O)c1cc(Cl)ccc1OCc1ccccc1)C(=O)N[C@@H](CC(C)C)C(=O)N1CCOCC1 | 21 µM | 20.1 µM |  |  |  | 
CC(C)C[C@H](NC(=O)c1cc(Cl)ccc1OCc1ccccc1)C(=O)N[C@@H](CC(C)C)C(=O)Nc1ccc(Cl)c(Cl)c1 | > 100 µM | 56.4 µM |  |  |  | 
O=C(N[C@@H](Cc1ccccc1)C(=O)N[C@@H](Cc1ccccc1)C(=O)Nc1ccc(Cl)c(Cl)c1)c1cc(Cl)ccc1OCc1ccccc1 | 9.9 µM | 32.8 µM |  |  |  | 
O=C(N[C@@H](Cc1ccccc1)C(=O)N[C@@H](Cc1ccccc1)C(=O)Nc1ccc(Cl)c(Cl)c1)c1cc(Cl)ccc1O | 5.8 µM | 3.1 µM | 3 µM | 5.2 µM | 4.5 µM | 
O=C(N[C@@H](Cc1ccccc1)C(=O)Nc1ccc(C(F)(F)F)cc1)c1cc(Cl)ccc1OCc1ccccc1 | > 50 µM | 31.5 µM |  |  |  | 
COc1ccc(NC(=O)[C@H](CC(C)C)NC(=O)[C@H](CC(C)C)NC(=O)c2cc(Cl)ccc2OCc2ccccc2)cc1 | 68.3 µM | 53.2 µM |  |  |  | 
CC(C)C[C@H](NC(=O)c1cc(Cl)ccc1OCc1ccccc1)C(=O)N[C@@H](Cc1ccccc1)C(=O)Nc1ccc(Cl)c(Cl)c1 | 57.5 µM | 45.4 µM |  |  |  | 
CC(C)C[C@H](NC(=O)c1cc(Cl)ccc1OCc1ccccc1)C(=O)N[C@@H](CC(C)C)C(=O)NC1CCCCC1 | 19.8 µM | 9.8 µM |  |  |  | 
CC(C)C[C@H](NC(=O)c1cc(Cl)ccc1O)C(=O)N[C@@H](CC(C)C)C(=O)NC1CCCCC1 | 55.7 µM | 38.2 µM |  |  |  | 
CC(C)C[C@H](NC(=O)c1cc(Cl)ccc1O)C(=O)N[C@@H](CC(C)C)C(=O)N1CCOCC1 | > 50 µM | 54.9 µM |  |  |  | 

Second part, led by results:

GI50 (K562) | GI50 (CCRF-CEM) | GI50 (HCT-116 [1]) | GI50 (MCF7) | Compound | GI50 (G-361) | Activity (HCT-116 [2])
> 50 µM | 35.4 µM |  |  | CC(C)C[C@H](NC(=O)c1cc(Cl)ccc1OCc1ccccc1)C(=O)Nc1ccc(C(F)(F)F)cc1 |  | 
5.2 µM | 4.5 µM |  |  | O=C(N[C@@H](Cc1ccccc1)C(=O)Nc1ccc(C(F)(F)F)cc1)c1cc(Cl)ccc1O |  | 
51 µM | 23.3 µM |  |  | COc1ccc(NC(=O)[C@H](CC(C)C)NC(=O)[C@H](CC(C)C)NC(=O)c2cc(Cl)ccc2O)cc1 |  | 
31.1 µM | 19.7 µM |  |  | CC(C)C[C@H](NC(=O)c1cc(Cl)ccc1O)C(=O)N[C@@H](CC(C)C)C(=O)Nc1nccs1 |  | 
7.5 µM | 6.2 µM | 5.8 µM | 5.3 µM | CC(C)C[C@H](NC(=O)c1cc(Cl)ccc1O)C(=O)N[C@@H](CC(C)C)C(=O)Nc1ccc(C(F)(F)F)cc1 | 11.5 µM | 
74.6 µM | 59.9 µM |  |  | CC(C)C[C@H](NC(=O)c1cc(Cl)ccc1OCc1ccccc1)C(=O)N[C@@H](CC(C)C)C(=O)Nc1ccc(C(F)(F)F)cc1 |  | 
20.1 µM | 10.2 µM |  |  | CC(C)C[C@H](NC(=O)c1cc(Cl)ccc1O)C(=O)N[C@@H](CC(C)C)C(=O)Nc1ccccc1 |  | 
30.7 µM | 13.2 µM |  |  | Cc1ccc(NC(=O)[C@H](CC(C)C)NC(=O)[C@H](CC(C)C)NC(=O)c2cc(Cl)ccc2O)cc1 |  | 
87.7 µM | 52.8 µM |  |  | Cc1ccc(NC(=O)[C@H](CC(C)C)NC(=O)[C@H](CC(C)C)NC(=O)c2cc(Cl)ccc2OCc2ccccc2)cc1 |  | 
3.2 µM | 2.6 µM | 4 µM | 4.1 µM | CC(C)C[C@H](NC(=O)c1cc(Cl)ccc1O)C(=O)N[C@@H](CC(C)C)C(=O)Nc1ccc(Cl)c(Cl)c1 | 5.2 µM | inactive
5 µM | 5 µM |  |  | CC(C)C[C@H](NC(=O)c1cc(Cl)ccc1O)C(=O)Nc1ccc(C(F)(F)F)cc1 |  | 
